{"source": "ChEMBL document CHEMBL1828498", "about": "“Identification and characterization of a novel integrin-linked kinase inhibitor” (J Med Chem, 2011)", "key": {"[1]": {"molecular_target": "T1, Scaffold protein ILK (Homo sapiens) (UniProt Q13418)", "T1 sequence (whole entry)": "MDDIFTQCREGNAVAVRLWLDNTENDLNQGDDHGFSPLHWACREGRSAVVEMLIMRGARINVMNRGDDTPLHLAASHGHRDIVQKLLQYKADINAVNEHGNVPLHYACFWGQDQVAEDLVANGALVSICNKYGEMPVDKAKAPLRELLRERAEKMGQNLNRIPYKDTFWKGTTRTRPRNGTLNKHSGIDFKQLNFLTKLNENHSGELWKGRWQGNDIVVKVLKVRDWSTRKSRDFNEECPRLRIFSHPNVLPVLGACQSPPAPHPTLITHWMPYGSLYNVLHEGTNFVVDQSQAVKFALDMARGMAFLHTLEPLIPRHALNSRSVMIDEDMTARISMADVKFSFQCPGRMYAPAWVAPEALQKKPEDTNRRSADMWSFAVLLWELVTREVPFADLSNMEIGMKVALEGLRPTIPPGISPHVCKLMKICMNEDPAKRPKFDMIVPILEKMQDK", "experiment": "Inhibition of ILK in human MDA-MB-231 cells assessed as decrease in MLC phosphorylation by Western blot analysis", "assay_type": "cell-based", "outline": "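PC-3 and MDA-MB-231 cells exposed 24 h in 5% FBS medium across a concentration series. Phospho-GSK3β (Ser9) and phospho-MLC (Thr18/Ser19) detected by immunoblot: SDS lysis, primary 1:1000 at 4°C for 2 h, HRP secondary, ECL. Representative of three experiments.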"}, "[2]": {"molecular_target": "T2, 3-phosphoinositide-dependent protein kinase 1 (Homo sapiens) (UniProt O15530)", "T2 sequence (whole entry)": "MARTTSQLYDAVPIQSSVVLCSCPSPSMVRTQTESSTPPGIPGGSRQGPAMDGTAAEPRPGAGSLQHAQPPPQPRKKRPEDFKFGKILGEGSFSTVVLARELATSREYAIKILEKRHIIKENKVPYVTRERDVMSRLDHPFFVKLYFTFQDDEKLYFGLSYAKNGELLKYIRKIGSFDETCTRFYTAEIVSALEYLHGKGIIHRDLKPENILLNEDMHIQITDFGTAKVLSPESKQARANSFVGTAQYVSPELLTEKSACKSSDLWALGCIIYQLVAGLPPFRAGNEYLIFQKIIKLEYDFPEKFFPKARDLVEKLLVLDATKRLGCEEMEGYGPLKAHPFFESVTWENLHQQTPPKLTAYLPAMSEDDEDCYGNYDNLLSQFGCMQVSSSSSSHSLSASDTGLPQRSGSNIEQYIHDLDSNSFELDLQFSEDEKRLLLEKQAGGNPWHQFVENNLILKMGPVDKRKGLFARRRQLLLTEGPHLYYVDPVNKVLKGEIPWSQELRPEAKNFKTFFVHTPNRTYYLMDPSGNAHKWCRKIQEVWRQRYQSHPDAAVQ", "experiment": "Inhibition of PDK2 in human PC3 cells assessed as Akt Thr-308 dephosphorylation by Western blot analysis", "assay_type": "functional, cell-based", "settings": "PC-3", "outline": "(§1)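 Cells exposed 24 h in 5% FBS medium, final DMSO 0.1%; lysed in 1% SDS/10 mM EDTA/50 mM Tris pH 8.1, equal protein on SDS-PAGE, nitrocellulose, primary antibody 1:1000 at 4°C for 2 h, HRP secondary 1:5000, ECL detection; blots representative of three independent experiments.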"}, "[3]": {"molecular_target": "Cyclin-dependent kinase 1/cyclin B1 (Homo sapiens) (UniProt P06493+P14635)", "sequence (P06493 whole entry, looked up)": "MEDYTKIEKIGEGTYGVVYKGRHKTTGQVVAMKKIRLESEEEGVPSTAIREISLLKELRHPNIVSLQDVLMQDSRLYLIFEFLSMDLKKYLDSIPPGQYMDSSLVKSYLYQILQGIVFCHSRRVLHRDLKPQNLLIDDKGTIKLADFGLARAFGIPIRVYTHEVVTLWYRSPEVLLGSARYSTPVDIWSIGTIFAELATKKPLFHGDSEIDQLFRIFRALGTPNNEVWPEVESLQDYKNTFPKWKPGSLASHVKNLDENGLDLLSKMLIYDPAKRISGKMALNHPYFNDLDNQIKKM", "sequence (P14635 whole entry, looked up)": "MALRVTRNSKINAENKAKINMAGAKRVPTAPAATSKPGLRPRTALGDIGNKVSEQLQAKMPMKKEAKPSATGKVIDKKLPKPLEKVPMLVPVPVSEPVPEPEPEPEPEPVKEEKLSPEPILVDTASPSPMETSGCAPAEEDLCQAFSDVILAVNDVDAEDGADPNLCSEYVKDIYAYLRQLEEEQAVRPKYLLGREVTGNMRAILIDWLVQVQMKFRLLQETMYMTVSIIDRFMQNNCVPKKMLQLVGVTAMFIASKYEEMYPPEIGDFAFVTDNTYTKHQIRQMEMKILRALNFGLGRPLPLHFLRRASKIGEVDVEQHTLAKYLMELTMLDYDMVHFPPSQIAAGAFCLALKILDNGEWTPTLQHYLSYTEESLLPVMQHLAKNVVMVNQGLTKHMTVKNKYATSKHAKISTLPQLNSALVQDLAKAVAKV", "experiment": "Inhibition of CDK1/cyclin B at 5 uM assessed as remaining activity", "assay_type": "protein-complex assay", "outline": "(§2)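 Panel of 20 recombinant kinases, profiled by a commercial vendor.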"}, "[4]": {"system": "3-phosphoinositide dependent protein kinase-2, PDK2", "experiment": "Inhibition of PDK2 in human MDA-MB-231 cells assessed as Akt Ser-473 dephosphorylation by Western blot analysis", "assay_type": "functional, cell-based", "outline": "as §1"}, "[5]": {"molecular_target": "Tyrosine-protein kinase JAK2 (Homo sapiens) (UniProt O60674)", "sequence (O60674 whole entry)": "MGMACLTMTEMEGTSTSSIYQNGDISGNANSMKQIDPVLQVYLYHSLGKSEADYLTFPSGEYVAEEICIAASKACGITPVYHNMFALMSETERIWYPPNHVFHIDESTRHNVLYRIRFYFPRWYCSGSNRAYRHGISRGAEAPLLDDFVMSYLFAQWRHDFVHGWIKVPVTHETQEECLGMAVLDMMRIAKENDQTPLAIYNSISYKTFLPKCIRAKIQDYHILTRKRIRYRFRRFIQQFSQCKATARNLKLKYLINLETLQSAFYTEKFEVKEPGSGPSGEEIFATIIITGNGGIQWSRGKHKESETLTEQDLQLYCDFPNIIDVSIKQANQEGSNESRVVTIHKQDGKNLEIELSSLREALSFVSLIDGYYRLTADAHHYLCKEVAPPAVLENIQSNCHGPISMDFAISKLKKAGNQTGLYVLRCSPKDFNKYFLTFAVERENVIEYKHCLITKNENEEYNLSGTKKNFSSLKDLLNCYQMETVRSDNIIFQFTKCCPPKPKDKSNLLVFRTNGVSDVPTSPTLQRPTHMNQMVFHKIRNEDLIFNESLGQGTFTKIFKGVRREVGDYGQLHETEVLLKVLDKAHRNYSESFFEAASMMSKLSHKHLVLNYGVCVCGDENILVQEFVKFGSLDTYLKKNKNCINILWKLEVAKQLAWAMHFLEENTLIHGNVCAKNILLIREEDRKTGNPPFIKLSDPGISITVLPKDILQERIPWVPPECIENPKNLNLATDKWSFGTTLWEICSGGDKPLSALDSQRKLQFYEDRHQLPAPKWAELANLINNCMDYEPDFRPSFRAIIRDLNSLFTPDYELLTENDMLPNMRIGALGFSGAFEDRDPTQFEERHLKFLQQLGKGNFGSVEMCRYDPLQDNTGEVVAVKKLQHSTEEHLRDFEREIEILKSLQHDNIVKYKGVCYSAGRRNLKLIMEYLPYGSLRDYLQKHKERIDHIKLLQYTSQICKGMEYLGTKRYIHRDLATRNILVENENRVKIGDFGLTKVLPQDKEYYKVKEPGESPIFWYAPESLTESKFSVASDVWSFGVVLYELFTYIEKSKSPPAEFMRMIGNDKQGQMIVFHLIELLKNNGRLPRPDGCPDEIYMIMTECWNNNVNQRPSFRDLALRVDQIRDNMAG", "experiment": "Inhibition of Jak2 at 5 uM assessed as remaining activity", "outline": "as §2"}, "PC-3 [6]": {"system": "PC-3", "experiment": "Induction of apoptosis in human PC3 cells assessed as early apoptotic cells at 3 uM by annexin V/PI staining (reference value: 5.6%)", "assay_type": "functional"}, "Mus musculus [7]": {"system": "Mus musculus", "experiment": "Decrease in phosphorylation of YB-1 in human PC3 cells xenografted nude mouse tumor lysate at 25 mg/kg, po administered for 35 days by Western blot analysis", "assay_type": "functional, organism-based", "design": "dose 25 mg/kg", "settings": "Neoplasm, PC-3", "outline": "(§3)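 Male NCr athymic nude mice, 5–7 weeks, with s.c. PC-3 xenografts (0.5 × 10^6 cells in 50% Matrigel), dosed by oral gavage once daily for 35 days. Vehicle 0.5% methylcellulose, 0.1% Tween 80 in water, 10 μL/g. Tumors snap-frozen at sacrifice; three tumors per group immunoblotted.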"}, "Mus musculus [8]": {"system": "Mus musculus", "experiment": "Decrease in phosphorylation of HER2 in human PC3 cells xenografted nude mouse tumor lysate at 25 mg/kg, po administered for 35 days by Western blot analysis", "assay_type": "functional, organism-based", "design": "dose 25 mg/kg", "settings": "Neoplasm, PC-3", "outline": "as §3"}, "PC-3 [9]": {"system": "PC-3", "experiment": "Antiproliferative activity against human PC3 cells expressing constitutively active ILK assessed as cell viability by MTT assay", "assay_type": "functional, cell-based", "outline": "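Stable PC-3 clones expressing GFP-CA-ILK (or GFP), made by electroporation, G418 250 μg/mL for one week and GFP sorting. Treated 24 h in 5% FBS medium. Viability by MTT, 0.25 mg/mL, 1 h at 37°C, A570. n = 6, mean ± SD.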"}, "[10]": {"molecular_target": "Tyrosine-protein kinase ZAP-70 (Homo sapiens) (UniProt P43403)", "sequence (P43403 whole entry)": "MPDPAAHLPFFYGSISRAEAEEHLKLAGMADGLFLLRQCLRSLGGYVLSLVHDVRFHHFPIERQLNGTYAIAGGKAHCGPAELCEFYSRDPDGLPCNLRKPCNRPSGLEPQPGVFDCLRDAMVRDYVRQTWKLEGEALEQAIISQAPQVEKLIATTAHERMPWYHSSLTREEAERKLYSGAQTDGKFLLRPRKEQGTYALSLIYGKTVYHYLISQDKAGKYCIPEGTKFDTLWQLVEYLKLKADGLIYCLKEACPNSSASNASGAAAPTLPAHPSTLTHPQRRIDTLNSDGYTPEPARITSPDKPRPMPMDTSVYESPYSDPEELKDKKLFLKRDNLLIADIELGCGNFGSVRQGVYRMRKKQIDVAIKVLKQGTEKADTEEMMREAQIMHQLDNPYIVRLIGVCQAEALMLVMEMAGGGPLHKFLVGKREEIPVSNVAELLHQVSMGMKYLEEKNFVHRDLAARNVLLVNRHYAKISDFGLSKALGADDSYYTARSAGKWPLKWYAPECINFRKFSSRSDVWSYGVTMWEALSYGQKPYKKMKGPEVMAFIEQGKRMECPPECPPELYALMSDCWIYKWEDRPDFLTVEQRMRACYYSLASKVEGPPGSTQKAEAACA", "experiment": "Inhibition of ZAP70 at 5 uM assessed as remaining activity"}, "HMEC": {"system": "HMEC", "experiment": "Antiproliferative activity against human HMEC cells at 1 to 5 uM by MTT assay", "assay_type": "cell-based", "outline": "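Cancer lines seeded 5000/well and nonmalignant PrEC/MEC 8000/well in 10% FBS, 24 h before treatment. Compound exposure 24 h in 5% FBS medium, 0.1% final DMSO. MTT (0.25 mg/mL) for 1 h at 37°C, dye solubilized in DMSO, absorbance read at 570 nm. Mean ± SD, n = 6.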"}, "PC-3 [11]": {"system": "PC-3", "experiment": "Reduction in YB-1 mRNA expression in human PC3 cells expressing constitutively active ILK after 24 hrs by RT-PCR analysis", "assay_type": "functional, cell-based", "outline": "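PC-3, PC-3/CA-ILK, SKBR3 and SKBR3/CA-ILK cells treated 24 h in 5% FBS medium; total RNA from 1 × 10^6 cells by Trizol, 1 μg reverse-transcribed, then PCR with gene-specific primers and β-actin reference.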"}, "PC-3 [12]": {"system": "PC-3", "experiment": "Reduction in EGFR concentration in human PC3 cells expressing constitutively active ILK after 24 hrs by Western blot analysis", "assay_type": "functional, cell-based", "outline": "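PC-3 versus stable PC-3/CA-ILK, or SKBR3 versus transient SKBR3/CA-ILK (electroporation, used 48 h after), treated 24 h in 5% FBS medium; immunoblotting with ECL; representative of three experiments.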"}, "PC-3 [13]": {"system": "PC-3", "experiment": "Induction of autophagy in human PC3 cells assessed as LC3-II conversion by Western blot analysis", "assay_type": "functional, cell-based", "outline": "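PC-3 cells treated 24 h in 5% FBS medium. Lysed in 1% SDS/10 mM EDTA/50 mM Tris pH 8.1, equal protein on SDS-PAGE, primary antibody 1:1000 at 4°C for 2 h, HRP secondary, ECL detection. Read-outs PARP cleavage and LC3-II conversion; blots representative of three experiments.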"}}, "note": "Activity calls are given as the source filed them. Unless noted, no cut-off for these calls is given here."}
{"compound": "CNC(=O)CCc1cc(-c2ccc(-c3ccc(C(F)(F)F)cc3)cc2)n(-c2ccc(N3CCNCC3)cc2)n1", "values": [{"measurement": "inhibition", "setting": "[1]", "value": "Active"}, {"measurement": "inhibition", "setting": "[2]", "value": "inactive"}, {"measurement": "Activity", "setting": "[3]", "value": 73, "unit": "%"}, {"measurement": "inhibition", "setting": "[4]", "value": "Dose-dependent effect"}, {"measurement": "Activity", "setting": "[5]", "value": 114, "unit": "%"}, {"measurement": "Activity", "setting": "PC-3 [6]", "value": 12.1, "unit": "%"}, {"measurement": "Activity", "setting": "Mus musculus [7]", "value": "Active"}, {"measurement": "Activity", "setting": "Mus musculus [8]", "value": "Active"}, {"measurement": "inhibition", "setting": "PC-3 [9]", "value": "inactive"}, {"measurement": "Activity", "setting": "[10]", "value": 104, "unit": "%"}, {"measurement": "inhibition (INH)", "setting": "HMEC", "value": "Not Active"}, {"measurement": "Activity", "setting": "PC-3 [11]", "value": "inactive"}, {"measurement": "Activity", "setting": "PC-3 [12]", "value": "inactive"}, {"measurement": "Activity", "setting": "PC-3 [13]", "value": "Dose-dependent effect"}]}
